From ChEMBL document CHEMBL1629471, “Synthesis of (S)-(+)-decursin and its analogues as potent inhibitors of melanin formation in B16 murine melanoma cells” (Eur J Med Chem, 2010) come the findings set out here.

By inhibition is commonly meant the drop in the measured response relative to a control, in per cent.

Data set [1] relates to B16-F10. As to the kind of experiment: Inhibition of melanin production in mouse B16F10 cells at 100 uM after 2 days. Conditions: B16-F10, 48 h. The format is functional. The gist of the method:
(§1)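 Extracellular melanin release: B16 murine melanoma cells seeded at 1×10^5 per well overnight, then alpha-MSH added with or without compound in phenol red-free DMEM for 2 d. Melanin in the medium quantified by absorbance at 405 nm. Cells were maintained in DMEM with 10% heat-inactivated FBS and 1% penicillin-streptomycin at 37 °C, 5% CO2.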

A short description of data set [2]: Cytotoxicity against mouse B16F10 cells assessed as cell viability after 24 hrs by MTT assay. The class given is cell-based, B16-F10. Set-up: concentration or dose not given beside the values. The gist of the method:
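B16 murine melanoma cells (DMEM, 10% heat-inactivated FBS, 1% penicillin-streptomycin, 5% CO2, 37 °C) exposed to compounds or no compound for 24 h. MTT (5 mg/ml in PBS) added, 3 h at 37 °C, formazan dissolved in DMSO, absorbance read at 570 nm.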

The test system of data set [3] is B16-F10. The data set is described as follows: Inhibition of melanin production in mouse B16F10 cells at 500 uM after 2 days. The class given is functional. The following applies: B16-F10, 48 h. The gist of the method:
as §1

Turning to `C=C(C)C(=O)O[C@H]1Cc2cc3ccc(=O)oc3cc2OC1(C)C`, the inhibition at 100 µM with B16-F10 [1] turned out to be 58.1%. Besides, the cytotoxicity (% decrease in viability) at 24 h in data set [2] amounted to 58.4%.
With `CC/C=C/C(=O)O[C@H]1Cc2cc3ccc(=O)oc3cc2OC1(C)C`, the inhibition at 100 µM with B16-F10 [1] was 79.4%. For the same molecule, the cytotoxicity (% decrease in viability) at 24 h in data set [2] amounted to 39.5%.
On the same counts, the results for `C=CCC(=O)O[C@H]1Cc2cc3ccc(=O)oc3cc2OC1(C)C` are -8.1% and 0.6%.
As to `C=CCCC(=O)O[C@H]1Cc2cc3ccc(=O)oc3cc2OC1(C)C`, the inhibition at 100 µM with B16-F10 [1] stood at 36.4%. Also, the cytotoxicity (% decrease in viability) at 24 h in data set [2] is -0.4%.
Consider `CC(=O)O[C@H]1Cc2cc3ccc(=O)oc3cc2OC1(C)C`, for which, in the data set with B16-F10 [1], the inhibition at 100 µM was -5.7%. Further, the cytotoxicity (% decrease in viability) at 24 h in data set [2] was 3.7%.
For `CC1(C)Oc2cc3oc(=O)ccc3cc2C[C@@H]1OC(=O)/C=C/c1cccc(O)c1`, in the data set with B16-F10 [1], the inhibition at 100 µM came out at 73.8%. Further, the cytotoxicity (% decrease in viability) at 24 h in data set [2] worked out at 47.9%.
On the same counts, the results for `CCCCC(=O)O[C@H]1Cc2cc3ccc(=O)oc3cc2OC1(C)C` are 76.5% and 10.4%.
Take `CCCCCCCCCC(=O)O[C@H]1Cc2cc3ccc(=O)oc3cc2OC1(C)C`: the inhibition at 100 µM in the data set with B16-F10 [1] was 79.3%. For the same molecule, the cytotoxicity (% decrease in viability) at 24 h in data set [2] came out at 28.2%.
Regarding `CC1(C)Oc2cc3oc(=O)ccc3cc2C[C@@H]1OC(=O)/C=C/c1cccnc1`, in the data set on B16-F10 [1], the inhibition at 100 µM stood at 53.5%. The cytotoxicity (% decrease in viability) at 24 h in data set [2] worked out at 5%.
As for `CC1(C)Oc2cc3oc(=O)ccc3cc2C[C@@H]1OC(=O)/C=C/c1cccs1`, the inhibition at 100 µM in the data set with B16-F10 [1] was determined as 71.6%. Further, in data set [2], the cytotoxicity (% decrease in viability) at 24 h was -15.4%.
Regarding `CC1(C)Oc2cc3oc(=O)ccc3cc2C[C@@H]1OC(=O)/C=C/c1ccco1`, the inhibition at 100 µM in the data set on B16-F10 [1] is 33%. In data set [2], the cytotoxicity (% decrease in viability) at 24 h is -1.4%.
Regarding `COc1ccccc1/C=C/C(=O)O[C@H]1Cc2cc3ccc(=O)oc3cc2OC1(C)C`, in the data set with B16-F10 [1], the inhibition at 100 µM is 63.7%. Moreover, the cytotoxicity (% decrease in viability) at 24 h in data set [2] is -5.1%.
For the molecule `CC1(C)Oc2cc3oc(=O)ccc3cc2C[C@@H]1OC(=O)/C=C/c1ccccc1O`, the inhibition at 100 µM in the data set with B16-F10 [1] came out at 76.8%. Also, the cytotoxicity (% decrease in viability) at 24 h in data set [2] stood at 74.2%.
In the case of `CC(=O)Oc1ccccc1/C=C/C(=O)O[C@H]1Cc2cc3ccc(=O)oc3cc2OC1(C)C`, the inhibition at 100 µM with B16-F10 [1] came to 65.9%. Also, in data set [2], the cytotoxicity (% decrease in viability) at 24 h was determined as 63.1%.
Take `COc1cccc(/C=C/C(=O)O[C@H]2Cc3cc4ccc(=O)oc4cc3OC2(C)C)c1`: in the data set on B16-F10 [1], the inhibition at 100 µM came to 37.9%. In addition, in data set [2], the cytotoxicity (% decrease in viability) at 24 h is 14.5%.
As for `CC(=O)Oc1cccc(/C=C/C(=O)O[C@H]2Cc3cc4ccc(=O)oc4cc3OC2(C)C)c1`, the inhibition at 100 µM in the data set on B16-F10 [1] amounted to 80.7%. Moreover, the cytotoxicity (% decrease in viability) at 24 h in data set [2] was 31.4%.
With `COc1ccc(/C=C/C(=O)O[C@H]2Cc3cc4ccc(=O)oc4cc3OC2(C)C)cc1`, in the data set with B16-F10 [1], the inhibition at 100 µM turned out to be 40.3%. Moreover, in data set [2], the cytotoxicity (% decrease in viability) at 24 h was -3.5%.
Take `CC1(C)Oc2cc3oc(=O)ccc3cc2C[C@@H]1OC(=O)/C=C/c1ccc(O)cc1`: the inhibition at 100 µM in the data set with B16-F10 [1] was found to be 66.4%. In addition, the cytotoxicity (% decrease in viability) at 24 h in data set [2] worked out at 65.8%.
On the same counts, the results for `CC(=O)Oc1ccc(/C=C/C(=O)O[C@H]2Cc3cc4ccc(=O)oc4cc3OC2(C)C)cc1` are 76.1% and 58%.
With `COc1ccc(/C=C/C(=O)O[C@H]2Cc3cc4ccc(=O)oc4cc3OC2(C)C)cc1OC`, the inhibition at 100 µM in the data set on B16-F10 [1] was 42.4%. Further, the cytotoxicity (% decrease in viability) at 24 h in data set [2] is -1.4%.
With `CC1(C)Oc2cc3oc(=O)ccc3cc2C[C@@H]1OC(=O)/C=C/c1ccc(O)c(O)c1`, the inhibition at 100 µM in the data set with B16-F10 [1] came to 43.5%. Moreover, the cytotoxicity (% decrease in viability) at 24 h in data set [2] came out at 67.6%.
In the case of `CC(=O)Oc1ccc(/C=C/C(=O)O[C@H]2Cc3cc4ccc(=O)oc4cc3OC2(C)C)cc1OC(C)=O`, the inhibition at 100 µM with B16-F10 [1] amounted to 30.7%. The cytotoxicity (% decrease in viability) at 24 h in data set [2] worked out at 49.4%.
As to `COc1cc(/C=C/C(=O)O[C@H]2Cc3cc4ccc(=O)oc4cc3OC2(C)C)cc(OC)c1OC`, the inhibition at 100 µM with B16-F10 [1] was 18.8%. Also, in data set [2], the cytotoxicity (% decrease in viability) at 24 h was found to be 4.1%.
For `CC1(C)Oc2cc3oc(=O)ccc3cc2C[C@@H]1OC(=O)/C=C/c1cc(O)c(O)c(O)c1`, the inhibition at 100 µM in the data set with B16-F10 [1] is 59.2%. Also, in data set [2], the cytotoxicity (% decrease in viability) at 24 h turned out to be 42.9%.
As for `CC(=O)Oc1cc(/C=C/C(=O)O[C@H]2Cc3cc4ccc(=O)oc4cc3OC2(C)C)cc(OC(C)=O)c1OC(C)=O`, the inhibition at 100 µM in the data set on B16-F10 [1] amounted to 35.4%. For the same molecule, the cytotoxicity (% decrease in viability) at 24 h in data set [2] is 54.8%.
Consider `CC1(C)Oc2cc3oc(=O)ccc3cc2C[C@@H]1OC(=O)CCc1ccccc1`, for which the inhibition at 100 µM with B16-F10 [1] was found to be 62.8%. Further, in data set [2], the cytotoxicity (% decrease in viability) at 24 h was -0.6%.
`COc1ccccc1CCC(=O)O[C@H]1Cc2cc3ccc(=O)oc3cc2OC1(C)C`: the inhibition at 100 µM in the data set on B16-F10 [1] stood at 68.9%. Besides, the cytotoxicity (% decrease in viability) at 24 h in data set [2] is 6.1%.
Turning to `OC[C@H]1O[C@@H](Oc2ccc(O)cc2)[C@H](O)[C@@H](O)[C@@H]1O` [ARBUTIN], in the data set with B16-F10 [3], the inhibition at 500 µM turned out to be 41%. For the same molecule, in data set [2], the cytotoxicity (% decrease in viability) at 24 h was -6.2%.
Take `C/C=C(/C)C(=O)O[C@H]1Cc2cc3ccc(=O)oc3cc2OC1(C)C` [DECURSINOL ANGELATE]: the inhibition at 100 µM in the data set on B16-F10 [1] was found to be 74.5%. For the same molecule, the cytotoxicity (% decrease in viability) at 24 h in data set [2] was -2.4%.
For `C/C=C(\C)C(=O)O[C@H]1Cc2cc3ccc(=O)oc3cc2OC1(C)C` [DECURSINOL TIGLATE], the inhibition at 100 µM in the data set with B16-F10 [1] is 71.5%. Besides, the cytotoxicity (% decrease in viability) at 24 h in data set [2] came to 16.4%.
For the molecule `CC1(C)Oc2cc3oc(=O)ccc3cc2C[C@@H]1O` [DECURSINOL], the inhibition at 100 µM with B16-F10 [1] came out at 12.2%. The cytotoxicity (% decrease in viability) at 24 h in data set [2] worked out at 1.4%.
As for `CC(C)=CC(=O)O[C@H]1Cc2cc3ccc(=O)oc3cc2OC1(C)C` [DECURSIN], the inhibition at 100 µM with B16-F10 [1] came out at 71%. Moreover, the cytotoxicity (% decrease in viability) at 24 h in data set [2] was -9.7%.
The corresponding values for `CC1(C)Oc2cc3oc(=O)ccc3cc2C[C@@H]1OC(=O)/C=C/c1ccccc1` [DIHYDROPYRANOCOUMARIN D2] are 72.1% and 0.8%.
For `CC1(C)Oc2cc3oc(=O)ccc3cc2C[C@@H]1OC/C=C/c1ccccc1` [PROGERININ], the inhibition at 100 µM with B16-F10 [1] is 33.8%. For the same molecule, in data set [2], the cytotoxicity (% decrease in viability) at 24 h was -12.5%.
